# Assay results of several laboratories.
# Protocols differ between the studies behind these lines.
# Target: Mitogen-activated protein kinase 14 (MAPK14, Homo sapiens, UniProt Q16539)
SMILES,observed,method,tested at,remaining binding [%]
Cc1c[nH]c2nccc(Oc3c(F)cc(Nc4cc(Cl)nc(N)n4)cc3F)c12,cell-free assay,competition with immobilised ligand,0.1 µM,100
CN(C)c1nccc(-c2cnn3ncccc23)n1,binding,,1 µM,91
CNCc1ccccc1-c1csc([C@@H](C)Nc2nc(C)nc3cc(OC)c(OC)cc23)c1,cell-free assay,competition with immobilised ligand,1 µM,87
N[C@@H]1CCN(c2nccc(-c3cnn4ncccc34)n2)C1,binding,,1 µM,100
CC(=O)Nc1c(C(C)=O)c(=O)n(C)c2nc(-c3ccc(Cl)cc3Cl)c(-c3ccc(Cl)cc3)cc12,cell-free assay,competition with immobilised ligand,1 µM,100
CC1CCCN1c1nccc(-c2cnn3ncccc23)n1 (stereo not shown),binding,,1 µM,100
COc1cnc(Nc2cccc(S(N)(=O)=O)c2)nc1N1CCN(c2ccccc2)C(=O)C1,binding,competition with immobilised ligand,1 µM,100
O=C(NCCCN1CCOCC1)c1ccc(Nc2ncc(Cl)c(-c3ccc(Cl)s3)n2)cc1,binding,competition with immobilised ligand,1 µM,100
N#Cc1ccccc1CSc1nnc2c(n1)[nH]c1ccccc12,binding,competition with immobilised ligand,10 µM,100
O=C(NCC1CCOCC1)c1n[nH]cc1NC(=O)c1c(F)cccc1F,binding,competition with immobilised ligand,1 µM,100
O=C(c1ccc(Nc2nccc(-c3cc4ccccc4s3)n2)cc1)N1CCC(N2CCCC2)CC1,binding,competition with immobilised ligand,1 µM,100
COc1ncc2cc3ccccc3nc2c1C#N,cell-free assay,competition with immobilised ligand,5 µM,100
O=C(c1ccc(Nc2ncc(Cl)c(-c3ccc(Cl)s3)n2)cc1)N1CCC(N2CCCC2)CC1,binding,competition with immobilised ligand,1 µM,91
CNC(=O)[C@@H]1CC[C@@H](n2c(-c3ccc4cnccc4c3)nc3ccc(C(=O)NCc4cccc(C(N)=O)c4)cc32)C1,binding,competition with immobilised ligand,1 µM,99
CN(C)c1nccc(-c2cnc3ncccn23)n1,binding,,1 µM,100
CCN1CCN(Cc2ccc(C(=O)Nc3ccc(C)c(Oc4ccc5c(c4)CC(=O)N5)c3)cc2C(F)(F)F)CC1,binding,competition with immobilised ligand,1 µM,18
CS(=O)(=O)c1cc(C2(NC(=O)c3cncc4c3cnn4-c3ccc(F)cc3)CC2)ccn1,cell-free assay,competition with immobilised ligand,1 µM,100
CN(c1nccc(-c2cnn3ncccc23)n1)C1CC1,binding,,1 µM,100
c1cncc(-c2cccc(Nc3nccc(NC4CCCCC4)n3)c2)c1,binding,competition with immobilised ligand,10 µM,85
CNC(=O)c1ccc(Nc2ncc(C(F)(F)F)c(NCc3nccnc3N(C)S(C)(=O)=O)n2)cc1,cell-free assay,competition with immobilised ligand,0.1 µM,100
C[C@@H]1CN(c2ccc3ncc(-c4ccc5[nH]nc(C6CC6)c5c4)n3n2)C[C@H](C)O1,binding,competition with immobilised ligand,0.5 µM,100
F[C@@H]1CCN(c2nccc(-c3cnn4ncccc34)n2)C1,binding,,1 µM,100
Nc1cnc(N2CCc3cc(S(=O)(=O)Nc4c(F)cc(Cl)cc4F)cc(N4CCCC4=O)c32)nc1,cell-free assay,competition with immobilised ligand,1 µM,100
C[C@@H]1CCN(c2nccc(-c3cnn4ncccc34)n2)C1,binding,,1 µM,100
O=C(N1CCS(=O)(=O)CC1)N1C[C@H](c2ccc(OC(F)(F)F)cc2)C[C@H](c2nc(C3CC3)no2)C1,cell-free assay,competition with immobilised ligand,1 µM,100
